Results taken from ChEMBL document CHEMBL1687821, “In vivo and in vitro efficacy of chloroquine against Plasmodium malariae and P. ovale in Papua, Indonesia” (Antimicrob Agents Chemother, 2011).

Key:
Plasmodium malariae [1] = experiment: Antimalarial activity against Plasmodium malariae ring stage infected in red blood cells in presence of AB+ human serum by drug susceptibility assay; format: functional, organism-based
Outline: (§1)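 Field isolates from venous blood, leukocytes removed on CF11 column. Modified WHO schizont-maturation microtest at 2% hematocrit in McCoy's 5A with 20% AB+ serum, 11 twofold dilutions (chloroquine top 5,910 nM). Candle jar, 37.5°C, 15–56 h, stopped at >40% schizonts in the drug-free control. Schizonts (≥5 chromatin dots) per 200 asexual parasites, normalized to control. IC50 from inhibitory sigmoid Emax fit. Isolates grouped by predominant stage at start.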

Plasmodium malariae [2] = experiment: Antimalarial activity against Plasmodium malariae trophozoite stage infected in red blood cells in presence of AB+ human serum by drug susceptibility assay; format: functional, organism-based; outline: as §1
Plasmodium ovale [3] = experiment: Antimalarial activity against Plasmodium ovale ring stage infected in red blood cells in presence of AB+ human serum by drug susceptibility assay; format: functional; outline: as §1
Plasmodium ovale [4] = experiment: Antimalarial activity against Plasmodium ovale trophozoite stage infected in red blood cells in presence of AB+ human serum by drug susceptibility assay; format: functional; outline: as §1
Plasmodium malariae [5] = experiment: Antimalarial activity against Plasmodium malariae in patients assessed as parasite reduction ratio at 25 mg/kg, po after 48 hrs; format: functional
Outline: (§2)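 Oral chloroquine tablets (150 mg base each) at 25 mg/kg over 3 days, all doses supervised; dose repeated once if vomited within 60 min. Parasitemia counted on Giemsa-stained thick films as parasites per 200 WBCs by an expert microscopist. Reduction ratio taken at 48 h.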

Plasmodium ovale [6] = experiment: Antimalarial activity against Plasmodium ovale in patients assessed as parasite reduction ratio at 25 mg/kg, po after 48 hrs; format: functional; outline: as §2

Row | IC50 (Plasmodium malariae [1]) | IC50 (Plasmodium malariae [2]) | IC50 (Plasmodium ovale [3]) | IC50 (Plasmodium ovale [4]) | SMILES | Ratio (Plasmodium malariae [5]) | Ratio (Plasmodium ovale [6])
1 | 1.77 nM | 2.84 nM | 1.16 nM | 1.28 nM | C[C@H]1[C@H](OC(=O)CCC(=O)O)O[C@@H]2O[C@@]3(C)CC[C@H]4[C@H](C)CC[C@@H]1[C@@]24OO3 [ARTESUNATE] | – | –
2 | 36.8 nM | 46.9 nM | 23.8 nM | – | OC(c1cc(C(F)(F)F)nc2c(C(F)(F)F)cccc12)C1CCCCN1 (stereo not drawn) [MEFLOQUINE] | – | –

Continued, molecule first:

Row | SMILES | IC50 (Plasmodium malariae [1]) | IC50 (Plasmodium malariae [2]) | IC50 (Plasmodium ovale [3]) | IC50 (Plasmodium ovale [4]) | Ratio (Plasmodium malariae [5]) | Ratio (Plasmodium ovale [6])
3 | CCN(CC)Cc1cc(Nc2ccnc3cc(Cl)ccc23)ccc1O | 21.7 nM | 19.1 nM | 4.3 nM | – | – | –
4 | CCN(CC)CCCC(C)Nc1ccnc2cc(Cl)ccc12 (stereo not drawn) [CHLOROQUINE] | 14 nM | 128 nM | 7.8 nM | 23.2 nM | 86 | 150
5 | Clc1ccc2c(N3CCN(CCCN4CCN(c5ccnc6cc(Cl)ccc56)CC4)CC3)ccnc2c1 [PIPERAQUINE] | 29 nM | 38.4 nM | 10.2 nM | 7.57 nM | – | –
6 | COc1ccc2nc3cc(Cl)ccc3c(Nc3cc(CN4CCCC4)c(O)c(CN4CCCC4)c3)c2n1 [PYRONARIDINE] | 4.1 nM | 7.8 nM | 0.72 nM | – | – | –
